NTR1 ag: agonists of human neurotensin receptor NTR1. P30989. NTR1-U2OS beta-arrestin-GFP spot imaging, agonist mode. activation, % at 20 µM. 330,000 tested, 0.17% active. AID 493036;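 active = activation at or above 40% of the spot to cytoplasm intensity ratio, with at least 20 cells analyzed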;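 also: 0% = DMSO without peptide and 100% = 100 nM NTR1 peptide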
V-ATPase pHluor: yeast V-ATPase proton transport regulation by pHLuorin. S. cerevisiae, pHLuorin cytosolic pH fluorescence. response, % at 10 µM. 350,000 tested, 0.37% active. AID 504577; in the data active = response mostly above about 7.3%, no sharp cut-off; inactive = mostly below about 5.4%; also: actives read high
SR-BI DiI-HDL act: enhances SR-BI lipid uptake from DiI-HDL; 320,000 tested, 0.096% active; activation, % at 12.5 µM; AID 504775; CHO ldlA[mSR-BI] cells, DiI-HDL uptake fluorescence, 3 h; 100 = double the neutral-control signal;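 active = mean replicate activation of at least 60% and every replicate at or above 60%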;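 also: 0% = median plate neutral-control signal and 100% = twice that signal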
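System: CHO ldlA[mSR-BI] cells / Medium: HEPES-buffered (25 mM, pH 7.4) F12 plus 0.5% BSA / Probe or stimulus: labelled HDL, 10 µg/mL / Doses: single compound concentration, delivered by pin transfer / Schedule: 3 h, 37 °C / Measured by: DiI fluorescence, bottom read / Measure: cell-associated DiI fluorescence as measure of HDL uptake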
SR-BI DiI inh: blocks mouse SR-BI lipid uptake from DiI-HDL; Q61009; ldlA[mSR-BI] CHO cells, DiI-HDL uptake fluorescence, 3 h; inhibition, % at 12.5 µM; 320,000 tested, 0.96% active;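 active = mean replicate inhibition of at least 70% and a set share of replicates each scoring 70 or more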;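 also: 0% = median of neutral control wells and 100% = median of positive control wells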
Target sequence (Q61009 whole entry, looked up): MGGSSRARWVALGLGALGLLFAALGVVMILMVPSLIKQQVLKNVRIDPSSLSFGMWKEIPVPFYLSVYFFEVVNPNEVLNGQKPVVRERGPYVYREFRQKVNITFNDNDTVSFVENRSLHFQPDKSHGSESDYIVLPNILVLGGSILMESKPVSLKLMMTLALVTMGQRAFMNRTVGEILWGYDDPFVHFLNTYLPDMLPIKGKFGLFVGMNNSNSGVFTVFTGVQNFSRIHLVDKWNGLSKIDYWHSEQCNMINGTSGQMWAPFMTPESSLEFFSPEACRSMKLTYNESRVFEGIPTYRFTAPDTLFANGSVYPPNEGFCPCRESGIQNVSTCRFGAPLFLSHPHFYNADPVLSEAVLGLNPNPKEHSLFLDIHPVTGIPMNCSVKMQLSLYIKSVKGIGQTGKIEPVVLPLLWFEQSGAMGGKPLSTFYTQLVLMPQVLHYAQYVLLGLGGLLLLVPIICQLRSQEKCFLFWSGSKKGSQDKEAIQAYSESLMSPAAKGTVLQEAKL
CaV13 ICDI inh: Primary screen for inhibitors of IQ motif and Ca2+-dependent inactivation inhibitor domain binding in CACNA1D, Förster resonance energy transfer in living cells, …; HEK cells, CFP/YFP FRET ICDI-IQ, plate reader, 10 min; percent FRET-ratio fall versus neutral wells; inhibition, % at 12.3 µM; 340,000 tested, 0.098% active;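 active = mean replicate inhibition of at least 30% and at least 1% of replicates passing that level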;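 also: 0% = median of the neutral control wells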
Vif inh: inhibitors of HIV Vif. inhibition, % at 7.49 µM. AID 602346. 340,000 tested, 0.35% active. HEK293T cells, Vif self-association by quenched fluorescence, imaging, 24 h; in the data active = inhibition above about 50%, passing the limit was not always enough
NTR1 ag conf: confirmation of agonists of human NTR1; NTR1-U2OS beta-arrestin-GFP translocation imaging; 480 tested, 38% active; activation, % at 20 µM; shares compounds with NTR1 ag; AID 504550;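 active = mean activation at 20 µM of at least 40%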;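 also: 0% = DMSO without peptide and 100% = 100 nM NTR1 peptide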
Active calls of the source: *. A selection: hits, their analogues and other compounds. The true share with any hit is near 1.7%.

CC(=O)Nc1ccc2c(c1)-c1ccc(F)cc1C2 was read as V-ATPase pHluor -4, SR-BI DiI-HDL act 6, SR-BI DiI inh -6, CaV13 ICDI inh -6 and Vif inh 0.
Cn1cc([N+](=O)[O-])c(C(=O)Nc2nc(-c3ccc(Cl)cc3)cs2)n1 was read as NTR1 ag 49*, V-ATPase pHluor -6, SR-BI DiI-HDL act -46, SR-BI DiI inh 46, Vif inh 7 and NTR1 ag conf 71*.
Screening CC(C)(C)OC(=O)NCCCCCNC(=O)c1[nH]cnc1C(=O)Nc1ccc(Cl)cc1 returned NTR1 ag 48*, V-ATPase pHluor 12, SR-BI DiI-HDL act 21, SR-BI DiI inh -21, CaV13 ICDI inh -11, Vif inh -8 and NTR1 ag conf 22.
`Cc1cccc(NC(=O)c2nc[nH]c2C(=O)N[C@@H](Cc2ccccc2)C(=O)OC(C)(C)C)c1` gave NTR1 ag 51*, V-ATPase pHluor -3, SR-BI DiI-HDL act 7, SR-BI DiI inh -1, CaV13 ICDI inh -4, Vif inh 0 and NTR1 ag conf 53*.
For Cc1ccc(-c2c(C)n([O-])c3c([n+]2=O)CCCCC3)cc1 the results were NTR1 ag -1, V-ATPase pHluor -1, SR-BI DiI-HDL act -9, SR-BI DiI inh 9, CaV13 ICDI inh -15 and Vif inh 13.
Screening CC1(C)CC(=O)C(=Cc2cn(-c3ccccc3)nc2-c2ccc(Cl)cc2)C(=O)C1 returned NTR1 ag 63*, V-ATPase pHluor 3, SR-BI DiI-HDL act -11, SR-BI DiI inh 11, CaV13 ICDI inh -6, Vif inh -3 and NTR1 ag conf 83*.
Screening O=C(/C=C(\Nc1ccc(Br)c(F)c1)c1ccccc1)c1ccccc1 returned CaV13 ICDI inh -6.
Screening CCOC(=O)c1ccc(S(=O)(=O)N2CCC(C(=O)OCC)CC2)cc1 returned NTR1 ag 2, V-ATPase pHluor 2, SR-BI DiI-HDL act 11, SR-BI DiI inh -11, CaV13 ICDI inh -10 and Vif inh -4.
For CC(=O)NC(=S)Nc1sc2c(c1C(N)=O)CCC(C)C2 (stereo not given) the results were NTR1 ag 1, V-ATPase pHluor 4, SR-BI DiI-HDL act -63, SR-BI DiI inh 63, CaV13 ICDI inh 5 and Vif inh -2.
CCOC(=O)C(C)Sc1ncc(-c2ccccc2)cn1 (stereo not given) was read as NTR1 ag -1, V-ATPase pHluor 2, SR-BI DiI-HDL act 4, SR-BI DiI inh -4, CaV13 ICDI inh -4 and Vif inh -6.
For Cn1ncc2c(Nc3cccc(Cl)c3)nc(Nc3cccc(Cl)c3)nc21 the results were NTR1 ag 64*, V-ATPase pHluor -1, SR-BI DiI-HDL act -33, SR-BI DiI inh 33, CaV13 ICDI inh -14, Vif inh 1 and NTR1 ag conf 29.
For COc1cc(C(=O)/C=C/c2cccnc2)c([N+](=O)[O-])cc1OC the results were NTR1 ag 42*, V-ATPase pHluor -46, SR-BI DiI-HDL act -7, SR-BI DiI inh 7, CaV13 ICDI inh -5, Vif inh 2 and NTR1 ag conf 47*.
`CC(NC(=O)CNC(=O)c1ccccc1Br)c1cccs1` (stereo not given) gave NTR1 ag 0, V-ATPase pHluor -5, SR-BI DiI-HDL act 16, SR-BI DiI inh -16, CaV13 ICDI inh -6 and Vif inh -11.
For Oc1ccc(/C=N/N2CCN(C3c4ccccc4-c4ccccc43)CC2)c(O)c1 the results were NTR1 ag 43*, V-ATPase pHluor 2, SR-BI DiI-HDL act -21, SR-BI DiI inh 21, CaV13 ICDI inh 4, Vif inh -4 and NTR1 ag conf 6.
For Cc1ccc2[nH]c3c(N4CCN(Cc5ccccc5)CC4)ncnc3c2c1 the results were NTR1 ag 43*, V-ATPase pHluor 2, SR-BI DiI-HDL act 6, SR-BI DiI inh -6, CaV13 ICDI inh -8, Vif inh -15 and NTR1 ag conf 22.

Screens from PubChem.
